Read-outs that look alike come from different tables or passages of the source.
Experiments:
CHLA-136 cell line = assay: DIMSCAN in vitro cytotoxicity testing, CHLA-136; type: cell-based
Summary of the method: (§1)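 Test compound incubated with cells of a 24-line pediatric cancer panel for 96 h at 0.1 nM to 1 μM, then assessed by DIMSCAN. Relative IC50 (rIC50) derived per line. Panel comparison value is the panel rIC50 divided by the rIC50 of each cell line.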

[1] = test system: D456 glioblastoma xenograft; assay: PPTP in vivo xenograft testing, D456; design: species or system mice
Rh41 cell line = assay: DIMSCAN in vitro cytotoxicity testing, Rh41; type: cell-based
Summary of the method: as §1

CHLA-10 cell line = assay: DIMSCAN in vitro cytotoxicity testing, CHLA-10; type: cell-based
Summary of the method: as §1

[2] = test system: BT-41 ependymoma xenograft; assay: PPTP in vivo xenograft testing, BT-41; design: species or system mice
[3] = test system: OS-2 osteosarcoma xenograft; assay: PPTP in vivo xenograft testing, OS-2; design: species or system mice
BT-29 rhabdoid xenograft = assay: PPTP in vivo xenograft testing, BT-29; design: species or system mice
[4] = test system: ALL-8 ALL T-cell xenograft; assay: PPTP in vivo xenograft testing, ALL-8; design: species or system mice
SJ-GBM2 cell line = assay: DIMSCAN in vitro cytotoxicity testing, SJ-GBM2; type: cell-based
Summary of the method: as §1

[5] = test system: OS-1 osteosarcoma xenograft; assay: PPTP in vivo xenograft testing, OS-1; design: species or system mice
CCRF-CEM cell line = assay: DIMSCAN in vitro cytotoxicity testing, CCRF-CEM; type: cell-based; conditions: for IC50: Homo sapiens, CCRF-CEM, 96 h
Summary of the method: as §1

Ramos-RA1 cell line = assay: DIMSCAN in vitro cytotoxicity testing, Ramos-RA1; type: cell-based
Summary of the method: as §1

KT-13 Wilms xenograft = assay: PPTP in vivo xenograft testing, KT-13; design: species or system mice
[6] = test system: NB-SD neuroblastoma xenograft; assay: PPTP in vivo xenograft testing, NB-SD; design: species or system mice
BT-12 cell line = assay: DIMSCAN in vitro cytotoxicity testing, BT-12; type: cell-based
Summary of the method: as §1

[7] = test system: Rh10 ALV rhabdomyosarcoma xenograft; assay: PPTP in vivo xenograft testing, Rh10; design: species or system mice
[8] = test system: BT-39 glioblastoma xenograft; assay: PPTP in vivo xenograft testing, BT-39; design: species or system mice
RD cell line = assay: DIMSCAN in vitro cytotoxicity testing, RD; type: cell-based
Summary of the method: as §1

NB-EBc1 cell line = assay: DIMSCAN in vitro cytotoxicity testing, NB-EBc1; type: cell-based
Summary of the method: as §1

[9] = test system: ALL-31 tertiary T-cell ALL xenograft; assay: PPTP in vivo xenograft testing, ALL-31; design: species or system mice
MOLT-4 cell line = assay: DIMSCAN in vitro cytotoxicity testing, MOLT-4; type: cell-based
Summary of the method: as §1

[10] = test system: ALL-2 ALL B-precursor xenograft; assay: PPTP in vivo xenograft testing, ALL-2; design: species or system mice
CHLA-9 cell line = assay: DIMSCAN in vitro cytotoxicity testing, CHLA-9; type: cell-based
Summary of the method: as §1

[11] = 1 mg/kg IP Q4Dx3 repeated at Day 21
[12] = 1.5 mg/kg IP Q4Dx3 repeated at Day 21

C=C1C[C@@H]2CC[C@@]34C[C@H]5O[C@H]6[C@@H](O3)[C@H]3O[C@H](CC[C@@H]3O[C@H]6[C@H]5O4)CC(=O)C[C@@H]3[C@@H](OC)[C@@H](C[C@H](O)CN)O[C@H]3C[C@H]3O[C@@H](CC[C@@H]1O2)C[C@@H](C)C3=C [Eribulin]
IC50 (CHLA-136 cell line; 96 h, read-out: rIC50): 2.37 nM
Panel rIC50/Line rIC50 (CHLA-136 cell line; CHLA-136): 0.11
Relative in/out% (CHLA-136 cell line; CHLA-136): −65%
Ymin % (observed) (CHLA-136 cell line; CHLA-136): 9.96%
EFS activity ([1]; 1 mg/kg IP): Int (Intermediate activity = criteria (a) and (b) above, but not having a net reduction in median tumor volume for treated animals at the end of the study)
Response activity ([1]; 1 mg/kg IP): Int (intermediate activity by a score of ≥2 but <6)
T/C volume activity ([1]; 1 mg/kg IP): Low (Low activity = T/C >0.45)
EFS T/C [1, 11]: 3.4
Median final RTV (CD45%) [1, 11]: >4
Time to event [1, 11]: 19.8
Tumor volume T/C ([1]; 1 mg/kg IP, Day 21 or earlier): 1.00
IC50 (Rh41 cell line; Homo sapiens, Rh41, 96 h, read-out: rIC50): 0.14 nM
Panel rIC50/Line rIC50 (Rh41 cell line; Rh41): 2.00
Relative in/out% (Rh41 cell line; Rh41): −70%
Ymin % (observed) (Rh41 cell line; Rh41): 6.63%
IC50 (CHLA-10 cell line; 96 h, read-out: rIC50): 0.11 nM
Panel rIC50/Line rIC50 (CHLA-10 cell line; CHLA-10): 2.58
Relative in/out% (CHLA-10 cell line; CHLA-10): −28%
Ymin % (observed) (CHLA-10 cell line; CHLA-10): 4.54%
Response activity ([2]; 1 mg/kg IP): Int (intermediate activity by a score of ≥2 but <6)
T/C volume activity ([2]; 1 mg/kg IP): Int (Intermediate activity = T/C ≤0.45 but >0.15)
Median final RTV (CD45%) [2, 11]: 1.3
Tumor volume T/C ([2]; 1 mg/kg IP, Day 21 or earlier): 0.42
EFS activity ([3]; 1 mg/kg IP): High (High activity requires: (a) an EFS T/C >2; (b) a significant difference in EFS distributions, and (c) a net reduction in median tumor volume for animals in the treated group at the end of treatment as compared to at treatment initiation)
Response activity ([3]; 1 mg/kg IP): Int (intermediate activity by a score of ≥2 but <6)
T/C volume activity ([3]; 1 mg/kg IP): Int (Intermediate activity = T/C ≤0.45 but >0.15)
EFS T/C [3, 11]: >2.5
Median final RTV (CD45%) [3, 11]: 0.8
Tumor volume T/C ([3]; 1 mg/kg IP, Day 21 or earlier): 0.21
Response activity (BT-29 rhabdoid xenograft; 1 mg/kg IP): Int (intermediate activity by a score of ≥2 but <6)
T/C volume activity (BT-29 rhabdoid xenograft; 1 mg/kg IP): Low (Low activity = T/C >0.45)
EFS T/C (BT-29 rhabdoid xenograft; [11]): >1.6
Median final RTV (CD45%) (BT-29 rhabdoid xenograft; [11]): >4
Tumor volume T/C (BT-29 rhabdoid xenograft; 1 mg/kg IP, Day 21 or earlier): 0.65
EFS activity ([4]; 1.5 mg/kg IP): High (High activity requires: (a) an EFS T/C >2; (b) a significant difference in EFS distributions, and (c) a net reduction in median tumor volume for animals in the treated group at the end of treatment as compared to at treatment initiation)
Response activity ([4]; 1.5 mg/kg IP): High (A high level of activity is indicated by a score of 6 or more)
EFS T/C [4, 12]: >7.9
Median final RTV (CD45%) ([4]; CD45%, 1.5 mg/kg IP): 0.0%
IC50 (SJ-GBM2 cell line; 96 h, read-out: rIC50): 0.51 nM
Panel rIC50/Line rIC50 (SJ-GBM2 cell line; SJ-GBM2): 0.53
Relative in/out% (SJ-GBM2 cell line; SJ-GBM2): −95%
Ymin % (observed) (SJ-GBM2 cell line; SJ-GBM2): 0.46%
Response activity ([5]; 1 mg/kg IP): High (A high level of activity is indicated by a score of 6 or more)
T/C volume activity ([5]; 1 mg/kg IP): Low (Low activity = T/C >0.45)
EFS T/C [5, 11]: >1.5
Median final RTV (CD45%) [5, 11]: 0.4
Tumor volume T/C ([5]; 1 mg/kg IP, Day 21 or earlier): 0.64
Panel rIC50/Line rIC50 (CCRF-CEM cell line; CCRF-CEM (1)): 0.17
Relative in/out% (CCRF-CEM cell line; CCRF-CEM (1)): −100%
Ymin % (observed) (CCRF-CEM cell line; CCRF-CEM (1)): 0.01%
Panel rIC50/Line rIC50 (CCRF-CEM cell line; CCRF-CEM (2)): 0.14
Relative in/out% (CCRF-CEM cell line; CCRF-CEM (2)): −100%
Ymin % (observed) (CCRF-CEM cell line; CCRF-CEM (2)): 0.02%
IC50 (CCRF-CEM cell line; read-out: rIC50, CCRF-CEM (1) ALL): 1.62 nM
IC50 (CCRF-CEM cell line; read-out: rIC50, CCRF-CEM (2) ALL): 1.88 nM
IC50 (Ramos-RA1 cell line; 96 h, read-out: rIC50): < 0.1 nM
Panel rIC50/Line rIC50 (Ramos-RA1 cell line; Ramos-RA1): >2.74
Relative in/out% (Ramos-RA1 cell line; Ramos-RA1): −100%
Ymin % (observed) (Ramos-RA1 cell line; Ramos-RA1): 0.00%
EFS activity (KT-13 Wilms xenograft; 1 mg/kg IP): Int (Intermediate activity = criteria (a) and (b) above, but not having a net reduction in median tumor volume for treated animals at the end of the study)
Response activity (KT-13 Wilms xenograft; 1 mg/kg IP): High (A high level of activity is indicated by a score of 6 or more)
T/C volume activity (KT-13 Wilms xenograft; 1 mg/kg IP): High (High activity = T/C ≤0.15)
EFS T/C (KT-13 Wilms xenograft; [11]): >3.3
Median final RTV (CD45%) (KT-13 Wilms xenograft; [11]): 1.1
Tumor volume T/C (KT-13 Wilms xenograft; 1 mg/kg IP, Day 21 or earlier): 0.15
EFS activity ([6]; 1 mg/kg IP): Int (Intermediate activity = criteria (a) and (b) above, but not having a net reduction in median tumor volume for treated animals at the end of the study)
Response activity ([6]; 1 mg/kg IP): Int (intermediate activity by a score of ≥2 but <6)
T/C volume activity ([6]; 1 mg/kg IP): Low (Low activity = T/C >0.45)
EFS T/C [6, 11]: 2.4
Median final RTV (CD45%) [6, 11]: >4
Time to event [6, 11]: 17.5
Tumor volume T/C ([6]; 1 mg/kg IP, Day 21 or earlier): 0.53
Panel rIC50/Line rIC50 (BT-12 cell line; BT-12): 1.83
Relative in/out% (BT-12 cell line; BT-12): −74%
Ymin % (observed) (BT-12 cell line; BT-12): 2.12%
IC50 (BT-12 cell line; Homo sapiens, BT-12, 96 h, read-out: rIC50): 0.15 nM
EFS activity ([7]; 1 mg/kg IP): High (High activity requires: (a) an EFS T/C >2; (b) a significant difference in EFS distributions, and (c) a net reduction in median tumor volume for animals in the treated group at the end of treatment as compared to at treatment initiation)
Response activity ([7]; 1 mg/kg IP): High (A high level of activity is indicated by a score of 6 or more)
T/C volume activity ([7]; 1 mg/kg IP): High (High activity = T/C ≤0.15)
EFS T/C [7, 11]: >3.8
Median final RTV (CD45%) [7, 11]: 0.0
Tumor volume T/C ([7]; 1 mg/kg IP, Day 21 or earlier): 0.08
EFS activity ([8]; 1 mg/kg IP): High (High activity requires: (a) an EFS T/C >2; (b) a significant difference in EFS distributions, and (c) a net reduction in median tumor volume for animals in the treated group at the end of treatment as compared to at treatment initiation)
Response activity ([8]; 1 mg/kg IP): Int (intermediate activity by a score of ≥2 but <6)
T/C volume activity ([8]; 1 mg/kg IP): Low (Low activity = T/C >0.45)
EFS T/C [8, 11]: >3.6
Median final RTV (CD45%) [8, 11]: 0.5
Tumor volume T/C ([8]; 1 mg/kg IP, Day 21 or earlier): 1.00
Panel rIC50/Line rIC50 (RD cell line): 1.92
Relative in/out% (RD cell line): −18%
Ymin % (observed) (RD cell line): 4.49%
IC50 (RD cell line; Homo sapiens, 96 h, read-out: rIC50): 0.14 nM
IC50 (NB-EBc1 cell line; 96 h, read-out: rIC50): 14.8 nM
Panel rIC50/Line rIC50 (NB-EBc1 cell line; NB-EBc1): 0.02
Relative in/out% (NB-EBc1 cell line; NB-EBc1): −92%
Ymin % (observed) (NB-EBc1 cell line; NB-EBc1): 1.76%
EFS activity ([9]; 1.5 mg/kg IP): Int (Intermediate activity = criteria (a) and (b) above, but not having a net reduction in median tumor volume for treated animals at the end of the study)
Response activity ([9]; 1.5 mg/kg IP): High (A high level of activity is indicated by a score of 6 or more)
EFS T/C [9, 12]: >3.7
Median final RTV (CD45%) ([9]; CD45%, 1.5 mg/kg IP): 12.9%
IC50 (MOLT-4 cell line; Homo sapiens, MOLT-4, 96 h, read-out: rIC50): < 0.1 nM
Panel rIC50/Line rIC50 (MOLT-4 cell line; MOLT-4): >2.74
Relative in/out% (MOLT-4 cell line; MOLT-4): −99%
Ymin % (observed) (MOLT-4 cell line; MOLT-4): 0.05%
EFS activity ([10]; 1.5 mg/kg IP): High (High activity requires: (a) an EFS T/C >2; (b) a significant difference in EFS distributions, and (c) a net reduction in median tumor volume for animals in the treated group at the end of treatment as compared to at treatment initiation)
Response activity ([10]; 1.5 mg/kg IP): High (A high level of activity is indicated by a score of 6 or more)
EFS T/C [10, 12]: >2.8
Median final RTV (CD45%) ([10]; CD45%, 1.5 mg/kg IP): 0.0%
IC50 (CHLA-9 cell line; 96 h, read-out: rIC50): 0.16 nM
Panel rIC50/Line rIC50 (CHLA-9 cell line; CHLA-9): 1.68
Relative in/out% (CHLA-9 cell line; CHLA-9): −49%
Ymin % (observed) (CHLA-9 cell line; CHLA-9): 1.82%

Reference: publication PMC4263960 (Pediatric blood & cancer, 2013)
